Here are results for ten compounds from ChEMBL document CHEMBL1177758, “Anti-neuroinflammatory activity of 1,5-benzodiazepine derivatives” (Bioorg Med Chem Lett, 2010).

The test system of data set [1] is BV-2. The data set can be described thus: Antiinflammatory activity in mouse BV2 cells assessed as inhibition of LPS-induced NO production after 24 hrs by Griess reaction. Format: functional, cell-based. To be noted: BV-2, 24 h. In short, it runs like this: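 Murine BV-2 microglia stimulated with LPS at 100 ng/ml for 24 h with or without compound. Nitrite, a soluble oxidation product of NO, was measured in the culture medium by Griess reaction.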
In general terms: Griess reagent forms a coloured azo dye with nitrite.

For data set [2], the system named is BV-2. Put plainly: Antiinflammatory activity in mouse BV2 cells assessed as inhibition of LPS-induced NO production at 10 uM after 24 hrs by Griess reaction. To be noted: BV-2, 24 h. The class given is functional. In short, it runs like this:
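BV-2 microglial cells were activated with 100 ng/ml LPS for 24 h with compound at 10 µM. Medium nitrite was measured by Griess reaction. The value is mean inhibition of NO production relative to the LPS control, from three experiments.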

The nature of data set [3]: Cytotoxicity against mouse BV2 cells. The class given is cell-based, BV-2. The note with it: read-out: INH. In a few lines:
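Viability of murine BV-2 microglia, stimulated with LPS at 100 ng/ml for 24 h with or without compound, was measured by MTT assay.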

Data set [4] deals with BV-2. The data set can be described thus: Antiinflammatory activity in mouse BV2 cells assessed as inhibition of LPS-induced iNOS protein expression at 10 uM after 6 hrs by Western blotting. (In general: In western blotting, separated proteins are transferred to a membrane and probed.)
The target in data set [5] is T1, Nitric oxide synthase, inducible (Mus musculus) (UniProt P29477).
T1 sequence (whole entry): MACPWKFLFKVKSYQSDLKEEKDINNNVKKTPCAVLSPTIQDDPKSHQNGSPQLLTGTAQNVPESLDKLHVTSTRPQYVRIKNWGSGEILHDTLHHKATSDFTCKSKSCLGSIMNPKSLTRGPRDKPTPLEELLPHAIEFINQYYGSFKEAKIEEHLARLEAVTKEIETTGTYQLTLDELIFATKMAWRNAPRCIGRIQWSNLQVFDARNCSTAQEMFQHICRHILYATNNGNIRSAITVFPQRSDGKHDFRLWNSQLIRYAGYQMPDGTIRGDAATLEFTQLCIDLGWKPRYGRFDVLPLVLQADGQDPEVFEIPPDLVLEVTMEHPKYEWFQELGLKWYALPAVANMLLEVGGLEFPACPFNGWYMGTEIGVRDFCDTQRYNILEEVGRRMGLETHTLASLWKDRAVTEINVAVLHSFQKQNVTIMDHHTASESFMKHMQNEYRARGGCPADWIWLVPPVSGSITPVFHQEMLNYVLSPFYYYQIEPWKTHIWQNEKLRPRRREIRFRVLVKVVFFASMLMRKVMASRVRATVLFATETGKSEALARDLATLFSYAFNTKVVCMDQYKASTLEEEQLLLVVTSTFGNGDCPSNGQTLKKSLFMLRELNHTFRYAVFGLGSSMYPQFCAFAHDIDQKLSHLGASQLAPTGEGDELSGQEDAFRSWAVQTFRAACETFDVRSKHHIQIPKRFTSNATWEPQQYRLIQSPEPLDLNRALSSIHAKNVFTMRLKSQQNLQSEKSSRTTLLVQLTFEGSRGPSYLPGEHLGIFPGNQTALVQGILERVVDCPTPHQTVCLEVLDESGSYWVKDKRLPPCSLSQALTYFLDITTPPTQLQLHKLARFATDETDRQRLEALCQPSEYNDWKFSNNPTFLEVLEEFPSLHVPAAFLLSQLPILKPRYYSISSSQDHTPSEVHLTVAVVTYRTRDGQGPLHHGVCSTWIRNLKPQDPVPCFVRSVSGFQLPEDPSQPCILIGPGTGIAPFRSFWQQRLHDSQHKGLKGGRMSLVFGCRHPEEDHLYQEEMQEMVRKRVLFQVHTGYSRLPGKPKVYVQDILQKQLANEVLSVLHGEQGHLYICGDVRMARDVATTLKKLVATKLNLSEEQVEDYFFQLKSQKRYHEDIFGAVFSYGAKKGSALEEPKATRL
The data set can be described thus: Inhibition of iNOS activity in LPS-stimulated mouse BV2 cells after 12 hrs. The class given is cell-based. To be noted: BV-2. In short, it runs like this: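 Intact-cell iNOS activity assay. BV-2 cells (4 × 10⁶) were pre-induced with LPS at 100 ng/ml for 12 h, washed twice with PBS, then replated at 2 × 10⁶ cells/well. They were incubated with various compound concentrations for a further 12 h. Supernatant NO was read by Griess reaction.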

Molecules are shown by their SMILES. pIC50: −log10 of the molar value. Active and inactive are the calls of the source. No cut-off for these calls is given here.

As usually defined, the pIC50 is the IC50 on a negative log10 scale, so that one unit is a factor of ten. One may read the inhibition as the share of the control response that was lost under treatment. As to `CC1=Nc2ccccc2NC(C)(C)C1`, in the data set with BV-2 [1], the pIC50 was 4.84. Further, the inhibition at 10 µM with BV-2 [2] is 28.6%.
For `CC1(c2ccccc2[N+](=O)[O-])CC(c2ccccc2[N+](=O)[O-])=Nc2ccccc2N1` (configuration not stated) the same measures were 4.63 and 24.9%.
For the compound `CCC1=Nc2ccccc2NC(C)(CC)C1` (configuration not stated), the negative logarithm of the IC50 (pIC50) in the data set on BV-2 [1] is 4.82. For the same compound, the inhibition at 10 µM in the data set with BV-2 [2] worked out at 27.4%.
For `Cc1ccc(C2=Nc3ccccc3NC(C)(c3ccc(C)cc3)C2)cc1` (configuration not stated) the same measures were 4.85 and 34.6%.
Consider `CC1(c2cccc(Cl)c2)CC(c2cccc(Cl)c2)=Nc2ccccc2N1` (configuration not stated), for which the pIC50 in the data set on BV-2 [1] is 4.63. The inhibition at 10 µM in the data set on BV-2 [2] came out at 21.2%.
On to `CC1(c2ccsc2)CC(c2ccsc2)=Nc2ccccc2N1` (configuration not stated), for which the negative-log IC50 (pIC50) in the data set on BV-2 [1] was 4.45. For the same compound, the inhibition at 10 µM in the data set on BV-2 [2] was 13.2%.
Take `CC1(c2ccc(Cl)cc2)CC(c2ccc(Cl)cc2)=Nc2ccccc2N1` (configuration not stated): the inhibition at 10 µM in the data set with BV-2 [2] stood at 28.2%. In addition, the cytotoxicity in data set [3] came out at 28.2%.
As for `CC(C)C1=Nc2ccccc2NC(C)(C(C)C)C1` (configuration not stated), in the data set on BV-2 [1], the negative-log IC50 (pIC50) is 4.78. Further, the inhibition at 10 µM with BV-2 [2] was 26.3%.
In the same order, the values of `CC1(c2ccccc2)CC(c2ccccc2)=Nc2ccccc2N1` (configuration not stated) are 5.03 and 59.8%.
In the case of `CC1(c2cccs2)CC(c2cccs2)=Nc2ccccc2N1` (configuration not stated), the pIC50 in the data set on BV-2 [1] was 5.15. Further, in the data set on BV-2 [2], the inhibition at 10 µM was 70.3%. Further, the inhibition result with BV-2 [4] was “inactive”. For the same compound, the inhibition entry in data set [5] is “Active”.
